Data as given in ChEMBL document CHEMBL1122485, “Antibacterially active substituted anilides of carboxylic and sulfonic acids” (1983).
Converted amounts (≈) assume the structure as drawn.

Legend:
Staphylococcus aureus [1] = test: Bacteriostatic activity against Staphylococcus aureus ATCC 6538 at 1 ppm concentration; + =Positive; assay type: functional, organism-based
Staphylococcus aureus [2] = test: Minimum inhibitory concentration against staphylococcus aureus ATCC 6538; assay type: functional
How it was run: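 Agar dilution: 1% stocks in 95% ethanol or water, serially diluted into nutrient agar (pH 6.8) to 1000, 100, 10 and 1 ppm. Plates were dried 30 min at 37 °C and spotted with ten drops of 24-h nutrient broth culture. Incubation was 48 h at 37 °C, in duplicate, with hexachlorophene as standard. MIC was the lowest level with no growth of any inoculum on either dish.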

[3] = tested on: Lactiplantibacillus plantarum; test: Activity at 1 ppm against Lactobacillus plantarum; x=Effective; assay type: functional, organism-based
How it was run: (§1)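 Gram-positive panel on nutrient agar containing compound at 10, 1.0 and 0.1 ppm, duplicate plates. Six 15-µL drops per species, each holding 10⁷ vegetative cells (10⁶ for L. plantarum). Hexachlorophene and no-compound plates were run alongside. Plates were incubated 5 days at 30 °C and scored for growth. MIC was taken as the lowest level with no colonies on either plate.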

Staphylococcus aureus [4] = test: Bactericidal activity against Staphylococcus aureus ATCC 6538 at 1 ppm concentration; + =Positive; assay type: functional, organism-based
Bacillus cereus [5] = test: Activity at 1 ppm against Bacillus cereus NRRL 3711; x=Effective; assay type: functional, organism-based; how it was run: as §1
Staphylococcus aureus [6] = test: Activity at 1 ppm against Staphylococcus aureus ATCC 6538; x=Effective; assay type: functional, organism-based
Enterococcus faecalis [7] = test: Activity at 1 ppm against Streptococcus faecalis; x=Effective; assay type: functional, organism-based; how it was run: as §1
Bacillus cereus [8] = test: Activity at 10 ppm against Bacillus cereus NRRL 3711; d=A few resistant colonies grew; assay type: functional, organism-based; how it was run: as §1
Staphylococcus aureus [9] = test: Bacteriostatic activity against Staphylococcus aureus ATCC 6538 at 10 ppm concentration; + =Positive; assay type: functional, organism-based
How it was run: (§2)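 S. aureus was inoculated at 10⁷/mL into 10 mL nutrient broth with 10 ppm compound. Those tubes were centrifuged (10000g, 10 min), resuspended in sterile diluent and streaked onto nutrient agar. Colonies after 48 h at 30 °C meant bacteriostatic; none meant bactericidal.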

Staphylococcus aureus [10] = test: Activity at 10 ppm against Staphylococcus aureus ATCC 6538; x=Effective; assay type: functional, organism-based
[11] = tested on: Lactiplantibacillus plantarum; test: Activity at 10 ppm against Lactobacillus plantarum; x=Effective; assay type: functional, organism-based; how it was run: as §1
Staphylococcus aureus [12] = test: Bactericidal activity against Staphylococcus aureus ATCC 6538 at 10 ppm concentration; -=Negative; assay type: functional, organism-based; how it was run: as §2
Staphylococcus aureus [13] = test: Bactericidal activity against Staphylococcus aureus ATCC 6538 at 10 ppm concentration; + =Positive; assay type: functional, organism-based; how it was run: as §2
Staphylococcus aureus [14] = test: Bacteriostatic activity against Staphylococcus aureus ATCC 6538 at 10 ppm concentration; - = Negative; assay type: functional, organism-based; how it was run: as §2
Enterococcus faecalis [15] = test: Activity at 10 ppm against Streptococcus faecalis; x=Effective; assay type: functional, organism-based; how it was run: as §1
Staphylococcus aureus [16] = test: Bactericidal activity against Staphylococcus aureus ATCC 6538 at 10 ppm concentration; - = Negative; assay type: functional, organism-based; how it was run: as §2
Bacillus cereus [17] = test: Activity at 10 ppm against Bacillus cereus NRRL 3711;* = Effective; assay type: functional, organism-based; how it was run: as §1
[18] = tested on: Lactiplantibacillus plantarum; test: Activity at 10 ppm against Lactobacillus plantarum;* = Effective; assay type: functional, organism-based; how it was run: as §1
Staphylococcus aureus [19] = test: Activity at 10 ppm against Staphylococcus aureus ATCC 6538;* = Effective; assay type: functional, organism-based
Bacillus cereus [20] = test: Activity at 10 ppm against Bacillus cereus NRRL 3711; x=Effective; assay type: functional, organism-based; how it was run: as §1
Staphylococcus aureus [21] = test: Bacteriostatic activity against Staphylococcus aureus ATCC 6538 at >10 ppm concentration; - = Negative; assay type: functional, organism-based
Staphylococcus aureus [22] = test: Bactericidal activity against Staphylococcus aureus ATCC 6538 at >10 ppm concentration; - = Negative; assay type: functional, organism-based
Staphylococcus aureus [23] = test: Bacteriostatic activity against Staphylococcus aureus ATCC 6538 at 10 ppm concentration; x=Effective; assay type: functional, organism-based; how it was run: as §2
Enterococcus faecalis [24] = test: Activity against Streptococcus faecalis; xe=S. faecalis was inhibited at 10 p.p.m. but not at 1 ppm; assay type: functional, organism-based; how it was run: as §1
Staphylococcus aureus [25] = test: Bactericidal activity against Staphylococcus aureus ATCC 6538 at 1 ppm concentration; - = Negative; assay type: functional, organism-based

| MIC (Staphylococcus aureus [2]) [µg/mL] | SMILES | Activity (Staphylococcus aureus [9]) | Activity (Staphylococcus aureus [10]) | Activity [11] | Activity (Enterococcus faecalis [15]) | Activity (Staphylococcus aureus [16]) | further results |
| --- | --- | --- | --- | --- | --- | --- | --- |
| 1 (≈ 3.12 µM) | C=C(CCCCCCCC)C(=O)Nc1cc([N+](=O)[O-])ccc1O |  |  |  |  |  | Activity (Staphylococcus aureus [1]): Positive; Activity [3]: Concentration effective; Activity (Staphylococcus aureus [4]): Positive; Activity (Bacillus cereus [5]): Concentration effective; Activity (Staphylococcus aureus [6]): Concentration effective; Activity (Enterococcus faecalis [7]): Concentration effective |
| 1 (≈ 3.47 µM) | CCCCCCCC(=O)Nc1ccc(Cl)c(Cl)c1 | Negative | Concentration effective | Concentration effective |  |  | Activity (Bacillus cereus [8]): A few resistant colonies grew; Activity (Staphylococcus aureus [12]): Negative |
| 1 (≈ 2.9 µM) | CCCc1ccc(S(=O)(=O)Nc2ccc(Cl)c(Cl)c2)cc1 |  |  | Concentration effective | Concentration effective |  | Activity (Staphylococcus aureus [13]): Negative; Activity (Staphylococcus aureus [14]): Negative |
| 1 (≈ 2.71 µM) | CCCCc1ccc(S(=O)(=O)Nc2ccc(Cl)c([N+](=O)[O-])c2)cc1 |  |  | Concentration effective | Concentration effective | Negative | Activity (Staphylococcus aureus [14]): Negative |
| 1 (≈ 3.2 µM) | CCCCCCCCC(=O)Nc1ccc(Cl)c([N+](=O)[O-])c1 | Negative |  | Concentration effective |  | Negative | Activity (Bacillus cereus [8]): A few resistant colonies grew |
| 1 (≈ 3.47 µM) | CCCCCCCC(=O)Nc1cc(Cl)cc(Cl)c1 | Negative |  |  |  | Negative | Activity (Bacillus cereus [17]): Concentration effective; Activity [18]: Concentration effective; Activity (Staphylococcus aureus [19]): Concentration effective |
| 1 (≈ 2.69 µM) | O=S(=O)(Nc1ccc(Cl)c(Cl)c1)c1ccc(Cl)c(Cl)c1 | Negative | Concentration effective | Concentration effective | Concentration effective | Negative | Activity (Bacillus cereus [20]): Concentration effective |
| 1 (≈ 3.52 µM) | CCCCCCCCC(=O)Nc1cc(Cl)ccc1O |  |  |  |  |  | Activity (Staphylococcus aureus [21]): Negative; Activity (Staphylococcus aureus [22]): Negative |
| 1 (≈ 3.42 µM) | C=C(CCCCCC)C(=O)Nc1cc([N+](=O)[O-])ccc1O | Negative | Concentration effective | Concentration effective | Concentration effective | Negative | Activity (Bacillus cereus [20]): Concentration effective |
| 1 (≈ 3.35 µM) | CCCCCCCC(=O)Nc1ccc(Cl)c([N+](=O)[O-])c1 |  |  | Concentration effective |  | Negative | Activity (Bacillus cereus [20]): Concentration effective; Activity (Staphylococcus aureus [14]): Negative |
| 1 (≈ 3.49 µM) | C=C(CCCCC)C(=O)Nc1cc(Cl)cc(Cl)c1 | Negative | Concentration effective | Concentration effective |  | Negative | Activity (Bacillus cereus [8]): A few resistant colonies grew |
| 1 (≈ 3.24 µM) | CCCCCCCCCC(=O)Nc1cc([N+](=O)[O-])ccc1O | Negative |  |  |  | Negative | Activity (Staphylococcus aureus [23]): Concentration effective |
| 1 (≈ 3.26 µM) | C=C(CCCCCCC)C(=O)Nc1cc([N+](=O)[O-])ccc1O |  |  |  |  |  | Activity (Enterococcus faecalis [24]): Inhibited at 10ppm but not at 1ppm; Activity (Staphylococcus aureus [25]): Negative; Activity (Staphylococcus aureus [1]): Negative; Activity [3]: Concentration effective; Activity (Bacillus cereus [5]): Concentration effective; Activity (Staphylococcus aureus [6]): Concentration effective |
